Compound activity deposited in PubChem BioAssay by several laboratories.
Rows were chosen to be rich in hits. Some 3.3% of all compounds tested hit in one or more screens of this group.
m5-HT2A agonist: agonists of mouse serotonin 5-HT2A receptor (HTR2A) | activation, % at 7.6 µM | P35363 | actives 0.66% (n = 360,000) | CHO-K1 mHTR2A beta-arrestin complementation, luminescence; percent of 30 µM serotonin response;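 active = activation above a run cutoff, the mean activation of all tested compounds plus 3 SD, cut at about 14% in these data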;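 also: 0% = plate median of compound wells and 100% = 30 µM serotonin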
Hep lipid drop: hepatic lipid droplet formation modulation; AML12 mouse hepatocytes, oleate lipid droplets, BODIPY imaging; inhibition, % at 6.5 µM; actives 0.4% (n = 240,000); AID 1656;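 active = lipid droplet intensity inhibited by at least 50%, with more than 500 cells counted; inconclusive = wells with under 300 cells, treated as cytotoxic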
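Material – AML12 mouse liver cells · Also added – oleate loading, 100 µM · Compound dosing – 6.5 µM single-point dosing · Times – overnight treatment with compound plus oleate · Measured by – fluorescence imaging, 20x objective, two fields per well · Read-out – percent inhibition of filter-corrected integrated lipid droplet intensity per well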
CendR NRP1 mod: NRP-1/CendR interaction modulation; FAM-RPARPAR peptide binding to NRP-1, fluorescence polarization; inhibition, % at 25 µM; actives 0.85% (n = 360,000);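 active = inhibition or corrected inhibition above about 18%, plus a signal ratio from 0.5 to 1.5, limit read from the data, passing the limit was not always enough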
HGIII-sPLA2 inh: Inhibits HGIII-sPLA2 liposome hydrolysis, primary screen. actives 0.56% (n = 370,000). AID 743126. QFRET BODIPY PC-A2 liposome hydrolysis, fluorescence. inhibition, % at 12.2 µM;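 active = inhibition above mean plus 3 SD of compounds lying within the high and low control bounds, cut at about 19% in these data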;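 also: 0% = median of test compound wells and 100% = no enzyme DMSO wells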
Target sequence (Q9NZ20 whole entry, looked up): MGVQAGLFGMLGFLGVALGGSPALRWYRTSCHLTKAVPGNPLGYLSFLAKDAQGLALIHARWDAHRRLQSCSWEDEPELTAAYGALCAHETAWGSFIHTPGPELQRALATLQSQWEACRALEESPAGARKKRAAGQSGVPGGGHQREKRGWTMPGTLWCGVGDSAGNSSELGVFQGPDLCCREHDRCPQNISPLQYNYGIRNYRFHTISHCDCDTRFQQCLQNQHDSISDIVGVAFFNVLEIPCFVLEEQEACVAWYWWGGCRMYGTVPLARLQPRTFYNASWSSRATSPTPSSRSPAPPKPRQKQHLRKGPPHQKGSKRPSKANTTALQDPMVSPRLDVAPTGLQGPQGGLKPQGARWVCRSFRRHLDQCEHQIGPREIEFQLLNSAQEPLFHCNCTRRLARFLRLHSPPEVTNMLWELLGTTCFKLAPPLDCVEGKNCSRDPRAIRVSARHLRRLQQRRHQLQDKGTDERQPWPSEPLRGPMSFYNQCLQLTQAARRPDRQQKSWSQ
Arr AP2 block: human beta-arrestin and AP2 interaction inhibition | inhibition, % at 10 µM | actives 0.31% (n = 340,000) | AID 504490 | FITC-arrestin peptide / GST-AP2 beads, flow cytometry; AP2 beta2 appendage carries R879A mutation;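 active = inhibition above a set limit, near 3 SD of compounds lacking own fluorescence, cut at about 54% in these data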;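 also: plate controls were DMSO wells for no effect and 5 µM unlabelled arrestin peptide for full effect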
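Material – AP2 appendage R879A on GSH beads · Buffer or medium – PBS with 0.05% Tween 20 and 0.1% BSA · Probe or stimulus – fluorescein-tagged arrestin peptide at 50 nM final · Incubation – compound with beads 12 min RT, then probe 1 h RT · Detection – high-throughput flow cytometry of beads, ex 488, em 535 nm · Evaluation – percent response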
M18AAP inhibitor: blocks P. falciparum M18 aspartyl aminopeptidase; recombinant PfM18AAP, H-Glu-NHMec fluorogenic cleavage; inhibition, % at 7.35 µM; actives 1.2% (n = 290,000); AID 1822;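 active = inhibition above the campaign mean inhibition over all tested compounds plus 3 SD, cut at about 28% in these data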;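 also: 0% = plate median of test compound wells and 100% = 2 mM ZnCl2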
Lipid drop inh: hepatic lipid droplet formation inhibition, confirmed. shares compounds with Hep lipid drop. AML12 mouse hepatocytes, BODIPY lipid droplet imaging; droplets induced with 100 µM oleic acid. inhibition, % at 5.2 µM. actives 65% (n = 870);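 active = inhibition of lipid droplet metric at least 50%, with more than 300 cells in each of four replicates; inconclusive = wells under 300 cells, flagged as toxic or low count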;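 also: plate controls were DMSO with oleic acid for no effect and 5 µM Triacsin-C for full effect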
AML12 tox img: AML12 hepatocyte cytotoxicity (counter-screen). shares compounds with Hep lipid drop. AML12 mouse hepatocytes, DAPI nuclear morphology cytotoxicity imaging; active compounds read high; cells fed 100 µM oleate overnight. z-score at 5 µM. actives 3% (n = 870); in the data active = z-score above about 6.3;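 also: compound exposure lasted overnight at 37 °C before fixation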
AML12 tox ATP: AML12 hepatocyte cytotoxicity, confirmed; shares compounds with Hep lipid drop; AML12 mouse hepatocyte viability, ATP luminescence; cells loaded with 100 µM oleic acid; cytotoxicity, % at 50 µM; 530 tested, under 10 active; AID 463219;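 active = cytotoxicity above 50% in each of four replicates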;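 also: compound exposure lasted overnight at 37 °C before the ATP read; 0% = DMSO-treated cells and 100% = wells with no cells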
Starred values were filed as active, the others as inactive; ? = inconclusive; · = no result given.

SMILES	m5-HT2A agonist	Hep lipid drop	CendR NRP1 mod	HGIII-sPLA2 inh	Arr AP2 block	M18AAP inhibitor	Lipid drop inh	AML12 tox img	others
COC(=O)[C@]12CCCCC=C1N(Cc1cccc3ccccc13)C(=O)[C@H](CC(=O)NCC1CCCCC1)C2	2	·	-8	1	·	·	·	·
CS(=O)(=O)Nc1ccc(C(=O)Nc2ccccc2C(=O)NCc2ccco2)cc1	-3	57*	-11	-1	0	4	-3	-0.51
C/C(=N/NC(=O)CNC(=O)CCc1ccccc1)c1ccc(Cl)cc1	7	-1	-1	19	44	-10	·	·
O=[N+]([O-])c1ccc(Cl)c(-c2ccc(/C=N/n3cnnc3)o2)c1	-3	-5	-7	1	1	25	·	·
CN(CC(=O)Nc1ccc(F)cc1)C(=O)COC(=O)c1cc(Br)c(Br)s1	8	·	6	-10	2	·	·	·
O=C(Nc1cccc(Br)c1)c1cccc(OC(=S)N2CCOCC2)c1	-8	59*	-5	-16	1	-8	95*	0.95	AML12 tox ATP=19
COc1cc(C(=O)N/N=C/c2ccc3c(c2)c2ccccc2n3C)ccc1O	-13	-4	3	-8	-8	11	·	·
FC(F)(F)COc1nc(N2CCOCC2)nc(N(c2ccccc2)c2ccccc2)n1	-1	51*	-7	-1	-2	3	73*	0.91	AML12 tox ATP=-14
Cc1ccc(C(=O)C2CCN(CC(=O)NC(C)C)CC2)cc1	·	·	·	2	·	·	·	·
O=[N+]([O-])c1cc(Cl)ccc1N1CCN(c2cccc(C(F)(F)F)c2)CC1	3	64*	4	3	1	-2	94*	0.54	AML12 tox ATP=0
COc1ccc(C2=CCCCCC2)cc1OC	-7	·	3	3	·	·	·	·
N#Cc1cc(F)cc(OCCCN2CCC(C(O)(c3ccccc3)c3ccccc3)CC2)c1	·	·	·	-27	·	·	·	·
C=CCN1C(=O)/C(=C2/Sc3ccccc3N2CCCS(=O)(=O)O)SC1=S	3	·	-35	-22	12	-56	·	·
CCOc1ccc(/C=N/NC(=O)c2c(C)n(C)c3ccc(OC)cc23)cc1	-1	-45	-3	1	-10	-9	·	·
Cc1nnc(SCC(=O)Nc2cc(-c3cc(C)c(C)cc3C)nn2-c2ccccc2)s1	-6	78*	-6	-29	-3	2	89*	-0.66	AML12 tox ATP=-7
O=C1C(NS(=O)(=O)c2ccccc2)=C(N2CCN(c3ccc(F)cc3)CC2)C(=O)c2ccccc21	-1	79*	0	10	-2	1	81*	-1.4	AML12 tox ATP=17
CCN1CCN(c2c(/C=C3\SC(=S)N(Cc4ccco4)C3=O)c(C)c(C#N)c(=O)n2C)CC1	-3	65*	134	-27	-11	24	9	-0.44
N#C/C(=C\c1ccc(-c2ccccc2[N+](=O)[O-])o1)C(=O)Nc1nc(-c2cccs2)cs1	-4	72*	-3	-6	19	4	101*	-0.47	AML12 tox ATP=1
COc1ccc(N(C(=O)CCl)C(C(=O)NCCc2ccccc2)c2cccs2)cc1Cl (stereo not given)	2	127*	-18	0	14	-13	?	34*
O=C(Cn1nnc(-c2ccc([N+](=O)[O-])cc2)n1)NNC(=O)c1ccccc1	0	59*	1	·	1	-9	29	0.18
CCC(C(=O)NCCc1ccc(C)cc1)n1nc(C)c2c(C)n(-c3ccccc3)nc2c1=O (stereo not given)	3	28	4	-8	37	-7	·	·
CCc1ccc(S(=O)(=O)c2nnn3c2nc(NCCNC(C)=O)c2ccccc23)cc1	1	9	-2	6	4	4	·	·
